In ChEMBL document CHEMBL3352597, “Heck products of parthenolide and melampomagnolide-B as anticancer modulators that modify cell cycle progression” (Eur J Med Chem, 2014):
Active and inactive are the calls of the source. The calls are words filed in the database; no cut-off is given here.

Tests used:
Assay type in all cases: functional
CCRF-CEM = assay: Anticancer activity against human CCRF-CEM cells
Summary of the method: (§1)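 NCI 60 human cancer cell line panel, multiple-dose testing at five concentrations (10^-4, 10^-5, 10^-6, 10^-7 and 10^-8 M). Dose-response curves plot cytotoxic effect against log10 of drug concentration for each cell line. GI50 is the molar concentration giving 50% growth inhibition; LC50 is the concentration killing 50% of cells.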

HL-60(TB) = assay: Anticancer activity against human HL-60(TB) cells; summary of the method: as §1
K562 = assay: Anticancer activity against human K562 cells; summary of the method: as §1
[1] = Anticancer activity against human RPMI8226 cells; summary of the method: as §1
SR = assay: Anticancer activity against human SR cells
Summary of the method: (§2)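 NCI 60 human tumour cell line screen. A single-concentration pre-screen was run at 10^-5 M. Compounds selected from it were then tested at five concentrations, 10^-4 to 10^-8 M. Dose-response curves plotted cytotoxic effect against log10 of the drug concentration for each cell line. GI50 is the molar concentration giving 50% growth inhibition, and LC50 the concentration killing 50% of cells.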

A549 = assay: Anticancer activity against human A549 cells; summary of the method: as §1
HOP-62 = assay: Anticancer activity against human HOP62 cells; summary of the method: as §1
NCI-H226 = assay: Anticancer activity against human NCI-H226 cells; summary of the method: as §1
NCI-H23 = assay: Anticancer activity against human NCI-H23 cells; summary of the method: as §1
NCI-H322M = assay: Anticancer activity against human NCI-H322M cells after 48 hrs; summary of the method: as §1
NCI-H460 = assay: Anticancer activity against human NCI-H460 cells; summary of the method: as §1
NCI-H522 = assay: Anticancer activity against human NCI-H522 cells; summary of the method: as §1
[2] = Anticancer activity against human HCC2998 cells; summary of the method: as §1
[3] = Anticancer activity against human HCT116 cells; summary of the method: as §1
[4] = Anticancer activity against human HCT15 cells; summary of the method: as §1
KM12 = assay: Anticancer activity against human KM12 cells; summary of the method: as §1
SW-620 = assay: Anticancer activity against human SW620 cells; summary of the method: as §2
SF-268 = assay: Anticancer activity against human SF268 cells; summary of the method: as §1
[5] = Anticancer activity against human SF295 cells; summary of the method: as §1
[6] = Anticancer activity against human SF539 cells; summary of the method: as §1
SNB-19 = assay: Anticancer activity against human SNB19 cells; summary of the method: as §1
U-251 = assay: Anticancer activity against human U251 cells; summary of the method: as §2
[7] = Anticancer activity against human LOXIMVI cells; conditions: LOX IMVI; summary of the method: as §1
M14 = assay: Anticancer activity against human M14 cells; summary of the method: as §1
MDA-MB-435 = assay: Anticancer activity against human MDA-MB-435 cells; summary of the method: as §1
SK-MEL-2 = assay: Anticancer activity against human SK-MEL-2 cells; summary of the method: as §1
SK-MEL-28 = assay: Anticancer activity against human SK-MEL-28 cells; summary of the method: as §1
SK-MEL-5 = assay: Anticancer activity against human SK-MEL-5 cells; summary of the method: as §1
[8] = Anticancer activity against human UACC257 cells; summary of the method: as §2
[9] = Anticancer activity against human UACC62 cells; summary of the method: as §2
IGROV-1 = assay: Anticancer activity against human IGROV1 cells; summary of the method: as §1
[10] = Anticancer activity against human OVCAR3 cells; summary of the method: as §1
[11] = Anticancer activity against human OVCAR4 cells; summary of the method: as §1
[12] = Anticancer activity against human OVCAR5 cells; summary of the method: as §1
[13] = Anticancer activity against human OVCAR8 cells; summary of the method: as §1
[14] = Anticancer activity against human NCI-ADR-RES cells; summary of the method: as §1
[15] = Anticancer activity against human SKOV3 cells; summary of the method: as §1
786-0 = assay: Anticancer activity against human 786-0 cells; summary of the method: as §1
A498 = assay: Anticancer activity against human A498 cells; summary of the method: as §1
ACHN = assay: Anticancer activity against human ACHN cells; summary of the method: as §1
CAKI-1 = assay: Anticancer activity against human CAKI-1 cells; summary of the method: as §1
[16] = Anticancer activity against human RXF393 cells; summary of the method: as §1
SN12C = assay: Anticancer activity against human SN12C cells; summary of the method: as §1
TK-10 = assay: Anticancer activity against human TK10 cells; summary of the method: as §2
[17] = Anticancer activity against human UO31 cells; summary of the method: as §2
[18] = Anticancer activity against human PC3 cells; summary of the method: as §1
DU-145 = assay: Anticancer activity against human DU145 cells after 48 hrs; conditions: DU-145, 48 h; summary of the method: as §1
MCF7 = assay: Anticancer activity against human MCF7 cells; summary of the method: as §1
[19] = Anticancer activity against human Hs 578T cells; summary of the method: as §1
[20] = Anticancer activity against human BT549 cells; summary of the method: as §1
T47D = assay: Anticancer activity against human T47D cells; summary of the method: as §2
MDA-MB-468 = assay: Anticancer activity against human MDA-MB-468 cells; summary of the method: as §1
[21] = read-out: LC50 (the source's name)

For `C/C1=C\CC[C@@]2(C)O[C@@H]2[C@H]2OC(=O)/C(=C/c3ccsc3)[C@@H]2CC1`, the GI50 (CCRF-CEM) was 19.1 µM, the CC50 (CCRF-CEM; [21]) was > 100 µM and the GI50 (HL-60(TB)) was 21.7 µM. The CC50 (HL-60(TB); [21]) was 99.9 µM, the GI50 (K562) was 25.2 µM and the CC50 (K562; [21]) was > 100 µM. The GI50 ([1]; RPMI-8226) was 19.7 µM, the CC50 ([1]; RPMI-8226, read-out: LC50 (the source's name)) was > 100 µM and the GI50 (SR) was 20.7 µM. For the same compound, the CC50 (SR; [21]) was > 100 µM, the GI50 (A549) was 29.8 µM and the CC50 (A549; [21]) was > 100 µM. The GI50 (HOP-62) was 35.8 µM, the CC50 (HOP-62; [21]) was > 100 µM and the GI50 (NCI-H226) was 30.2 µM. The CC50 (NCI-H226; [21]) was > 100 µM, the GI50 (NCI-H23) was 23 µM and the CC50 (NCI-H23; [21]) was > 100 µM. The GI50 (NCI-H322M) was 44.7 µM, the CC50 (NCI-H322M; [21]) was > 100 µM and the GI50 (NCI-H460) was 29.3 µM. For the same compound, the CC50 (NCI-H460; [21]) was > 100 µM, the GI50 (NCI-H522) was 5.44 µM and the CC50 (NCI-H522; [21]) was 59.7 µM. For the same compound, the GI50 ([2]; HCC 2998) was 33.8 µM, the CC50 ([2]; HCC 2998, read-out: LC50 (the source's name)) was > 100 µM and the GI50 ([3]; HCT-116) was 28.3 µM. For the same compound, the CC50 ([3]; HCT-116, read-out: LC50 (the source's name)) was > 100 µM, the GI50 ([4]; HCT-15) was 22.6 µM and the CC50 ([4]; HCT-15, read-out: LC50 (the source's name)) was > 100 µM. The GI50 (KM12) was 20.4 µM, the CC50 (KM12; [21]) was 86.7 µM and the GI50 (SW-620) was 22.9 µM. For the same compound, the CC50 (SW-620; [21]) was > 100 µM, the GI50 (SF-268) was 21.3 µM and the CC50 (SF-268; [21]) was > 100 µM. The GI50 ([5]; SF-295) was 28.5 µM, the CC50 ([5]; SF-295, read-out: LC50 (the source's name)) was > 100 µM and the GI50 ([6]; SF-539) was 16.1 µM. The CC50 ([6]; SF-539, read-out: LC50 (the source's name)) was 62.2 µM, the GI50 (SNB-19) was 47.6 µM and the CC50 (SNB-19; [21]) was > 100 µM. The GI50 (U-251) was 21.7 µM, the CC50 (U-251; [21]) was > 100 µM and the GI50 [7] was 18 µM. The CC50 [7, 21] was 71.2 µM, the GI50 (M14) was 20.5 µM and the CC50 (M14; [21]) was > 100 µM. The GI50 (MDA-MB-435) was 18.3 µM, the CC50 (MDA-MB-435; [21]) was > 100 µM and the GI50 (SK-MEL-2) was “inactive”. The LC50 (SK-MEL-2) was “inactive”, the GI50 (SK-MEL-28) was 29.4 µM and the CC50 (SK-MEL-28; [21]) was > 100 µM. It also gave a GI50 (SK-MEL-5) of 16.3 µM, an LC50 (SK-MEL-5) of 60.4 µM and a GI50 ([8]; UACC-257) of 16.6 µM. For the same compound, the CC50 ([8]; UACC-257, read-out: LC50 (the source's name)) was > 100 µM, the GI50 ([9]; UACC-62) was 13.8 µM and the CC50 ([9]; UACC-62, read-out: LC50 (the source's name)) was 76.6 µM. The GI50 (IGROV-1) was 27.9 µM, the CC50 (IGROV-1; [21]) was > 100 µM and the GI50 ([10]; OVCAR-3) was 20.5 µM. For the same compound, the CC50 ([10]; OVCAR-3, read-out: LC50 (the source's name)) was > 100 µM, the GI50 ([11]; OVCAR-4) was 24.3 µM and the CC50 ([11]; OVCAR-4, read-out: LC50 (the source's name)) was > 100 µM. The GI50 ([12]; OVCAR-5) was 48.1 µM, the CC50 ([12]; OVCAR-5, read-out: LC50 (the source's name)) was > 100 µM and the GI50 ([13]; OVCAR-8) was 26.9 µM. For the same compound, the CC50 ([13]; OVCAR-8, read-out: LC50 (the source's name)) was > 100 µM, the GI50 [14] was 23.6 µM and the CC50 [14, 21] was > 100 µM. For the same compound, the GI50 ([15]; SK-OV-3) was 44.9 µM, the CC50 ([15]; SK-OV-3, read-out: LC50 (the source's name)) was > 100 µM and the GI50 (786-0) was 35.7 µM. The CC50 (786-0; [21]) was > 100 µM, the GI50 (A498) was 17.5 µM and the CC50 (A498; [21]) was > 100 µM. For the same compound, the GI50 (ACHN) was 32.8 µM, the CC50 (ACHN; [21]) was > 100 µM and the GI50 (CAKI-1) was 30.9 µM. The CC50 (CAKI-1; [21]) was > 100 µM, the GI50 ([16]; RXF 393) was 18.1 µM and the CC50 ([16]; RXF 393, read-out: LC50 (the source's name)) was > 100 µM. The GI50 (SN12C) was 25.8 µM, the CC50 (SN12C; [21]) was > 100 µM and the GI50 (TK-10) was 34.7 µM. For the same compound, the CC50 (TK-10; [21]) was > 100 µM, the GI50 ([17]; UO-31) was 27.3 µM and the CC50 ([17]; UO-31, read-out: LC50 (the source's name)) was > 100 µM. The GI50 ([18]; PC-3) was 22.7 µM, the CC50 ([18]; PC-3, read-out: LC50 (the source's name)) was > 100 µM and the GI50 (DU-145) was 25.7 µM. For the same compound, the CC50 (DU-145; [21]) was > 100 µM, the GI50 (MCF7) was 20 µM and the CC50 (MCF7; [21]) was > 100 µM. The GI50 [19] was 21.5 µM, the CC50 [19, 21] was > 100 µM and the GI50 ([20]; BT-549) was 20.1 µM. The CC50 ([20]; BT-549, read-out: LC50 (the source's name)) was 88.2 µM, the GI50 (T47D) was 29.5 µM and the CC50 (T47D; [21]) was > 100 µM. For the same compound, the GI50 (MDA-MB-468) was 17.7 µM and the LC50 (concentration killing 50% of cells) (MDA-MB-468) was > 100 µM.
